For five compounds, IC50 and inhibition results are on record in ChEMBL document CHEMBL5579791, “Azetidine ring, salicylic acid, and salicylic acid bioisosteres as determinants of the binding characteristics of novel potent compounds to Stat3” (Bioorg Med Chem Lett, 2024).

The structures appear in SMILES notation. Active and inactive are the calls of the source. The rule behind the calls is not given here. Where a SMILES comes first, the peptide text is derived from it. [ ]: non-standard residue; d: D form. pY = N[C@@H](Cc1ccc(OP(=O)(O)O)cc1)C(=O)O

In assay [1] the target is Signal transducer and activator of transcription 3 (Homo sapiens, UniProt P40763, C328A). The assay can be described thus: Inhibition of recombinant wild type tyrosine phosphorylated C-terminal 6His tagged human STAT3 C328A mutant (127 to 711 residues) DNA-binding activity transfected in v-Src transformed mouse NIH3T3 cell nuclear extract preincubated for 30 mins followed by addition of radiolabeled hSIE and measured after 30 mins by EMSA analysis. Type of assay: subcellular, Nucleus.

Assay [2] deals with PANC-1. Briefly: Inhibition of STAT3/gp130 protein-protein interaction in human PANC-1 cells at 3 uM incubated for 8 hrs by immunoblotting analysis. The class given is cell-based. The method in brief:
(§1)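 Panc-1 pancreatic cancer cells treated 8 h; whole-cell lysates prepared, EGFR, gp130, Src or JAK2 immunoprecipitated and immunoblotted for Stat3; control cells given 0.1% DMSO; 2 independent determinations.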
In general terms: In western blotting, separated proteins are transferred to a membrane and probed.

Assay [3] concerns the target T1, Signal transducer and activator of transcription 3 (Homo sapiens, UniProt P40763). Briefly: Displacement of 5-carboxyfluorescein GpYLPQTV-NH2 probe from C-terminal 6His-tagged recombinant human STAT3 (127 to 711 residues) SH2 domain extracted from Escherichia coli BL21 (DE3) assessed as inhibition of dimerization preincubated for 60 mins followed by probe addition and measured after 30 mins by fluorescence polarization assay. A general note: Polarisation of emitted light reports the rotation of a fluorescent probe.

Assay [4] addresses JAK2-STAT3 (Homo sapiens) (UniProt O60674+P40763). The assay can be described thus: Inhibition of STAT3/JAK2 protein-protein interaction in human PANC-1 cells at 3 uM incubated for 8 hrs by immunoblotting analysis. Type of assay: cell-based.
The target in assay [5] is T1, Signal transducer and activator of transcription 3. The assay can be described thus: Displacement of 5-carboxyfluorescein GpYLPQTV-NH2 probe from C-terminal 6His-tagged recombinant human STAT3 (127 to 711 residues) SH2 domain extracted from Escherichia coli BL21 (DE3) assessed as inhibition of dimerization preincubated for 10 mins followed by probe addition and measured after 30 mins by fluorescence polarization assay.

For assay [6] the target is unchanged. Briefly: Inhibition of C-terminal 6His-tagged recombinant human STAT3 (127 to 711 residues) DNA-binding activity transfected in v-Src transformed mouse NIH3T3 cell nuclear extract preincubated for 60 mins followed by addition of radiolabeled hSIE and measured after 30 mins by EMSA analysis. Type of assay: subcellular, Nucleus. For orientation: In EMSA bound probe runs differently from free probe, usually more slowly.

The target is the same in assay [7]. The assay can be described thus: Inhibition of recombinant wild type tyrosine phosphorylated C-terminal 6His tagged human STAT3 (127 to 711 residues) DNA-binding activity transfected in v-Src transformed mouse NIH3T3 cell nuclear extract preincubated for 30 mins followed by addition of radiolabeled hSIE and measured after 30 mins by EMSA analysis. Type of assay: subcellular, Nucleus.

Assay [8] concerns PANC-1. The assay can be described thus: Inhibition of STAT3/Src protein-protein interaction in human PANC-1 cells at 3 uM incubated for 8 hrs by immunoblotting analysis. Type of assay: cell-based. The method in brief:
as §1

Assay [9] addresses T1, Signal transducer and activator of transcription 3. Briefly: Inhibition of C-terminal 6His-tagged recombinant human STAT3 (127 to 711 residues) DNA-binding activity transfected in v-Src transformed mouse NIH3T3 cell nuclear extract preincubated for 10 mins followed by addition of radiolabeled hSIE and measured after 30 mins by EMSA analysis. The class given is subcellular, Nucleus.

For assay [10] the target is unchanged. The assay can be described thus: Displacement of 5-carboxyfluorescein GpYLPQTV-NH2 probe from C-terminal 6His-tagged recombinant human STAT3 (127 to 711 residues) SH2 domain extracted from Escherichia coli BL21 (DE3) assessed as inhibition of dimerization preincubated for 30 mins followed by probe addition and measured after 30 mins by fluorescence polarization assay.

In assay [11] the target is Signal transducer and activator of transcription 3 (Homo sapiens, UniProt P40763, C542S). The assay can be described thus: Inhibition of recombinant wild type tyrosine phosphorylated C-terminal 6His tagged human STAT3 C542S mutant (127 to 711 residues) DNA-binding activity transfected in v-Src transformed mouse NIH3T3 cell nuclear extract preincubated for 30 mins followed by addition of radiolabeled hSIE and measured after 30 mins by EMSA analysis. Type of assay: subcellular, Nucleus.

The subject of assay [12] is PANC-1. The assay can be described thus: Inhibition of STAT3/EGFR protein-protein interaction in human PANC-1 cells at 3 uM incubated for 8 hrs by immunoblotting analysis. Type of assay: cell-based. The method in brief: as §1

T1 sequence (P40763 whole entry, the tested form may be a part): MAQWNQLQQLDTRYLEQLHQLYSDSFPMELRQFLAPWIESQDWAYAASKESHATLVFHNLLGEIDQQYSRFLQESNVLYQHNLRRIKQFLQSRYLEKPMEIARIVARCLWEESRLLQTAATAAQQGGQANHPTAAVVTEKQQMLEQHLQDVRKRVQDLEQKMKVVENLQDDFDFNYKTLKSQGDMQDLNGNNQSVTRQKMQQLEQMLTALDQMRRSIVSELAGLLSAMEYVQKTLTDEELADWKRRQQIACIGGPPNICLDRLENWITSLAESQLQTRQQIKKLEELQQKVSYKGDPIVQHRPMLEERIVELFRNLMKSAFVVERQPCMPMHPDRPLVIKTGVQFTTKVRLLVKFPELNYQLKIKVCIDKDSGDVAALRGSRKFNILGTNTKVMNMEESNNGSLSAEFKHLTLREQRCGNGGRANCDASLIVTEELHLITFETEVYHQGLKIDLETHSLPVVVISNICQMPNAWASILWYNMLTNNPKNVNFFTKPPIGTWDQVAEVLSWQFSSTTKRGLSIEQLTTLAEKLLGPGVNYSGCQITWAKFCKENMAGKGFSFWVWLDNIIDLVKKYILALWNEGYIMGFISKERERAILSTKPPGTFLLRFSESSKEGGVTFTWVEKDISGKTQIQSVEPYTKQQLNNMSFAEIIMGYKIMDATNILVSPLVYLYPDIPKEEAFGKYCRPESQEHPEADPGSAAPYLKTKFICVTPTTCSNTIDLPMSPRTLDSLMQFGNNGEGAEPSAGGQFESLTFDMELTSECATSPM
Chain of Signal transducer and activator of transcription 3 (Homo sapiens, UniProt P40763, C328A) (P40763 2-770 C328A limits assumed): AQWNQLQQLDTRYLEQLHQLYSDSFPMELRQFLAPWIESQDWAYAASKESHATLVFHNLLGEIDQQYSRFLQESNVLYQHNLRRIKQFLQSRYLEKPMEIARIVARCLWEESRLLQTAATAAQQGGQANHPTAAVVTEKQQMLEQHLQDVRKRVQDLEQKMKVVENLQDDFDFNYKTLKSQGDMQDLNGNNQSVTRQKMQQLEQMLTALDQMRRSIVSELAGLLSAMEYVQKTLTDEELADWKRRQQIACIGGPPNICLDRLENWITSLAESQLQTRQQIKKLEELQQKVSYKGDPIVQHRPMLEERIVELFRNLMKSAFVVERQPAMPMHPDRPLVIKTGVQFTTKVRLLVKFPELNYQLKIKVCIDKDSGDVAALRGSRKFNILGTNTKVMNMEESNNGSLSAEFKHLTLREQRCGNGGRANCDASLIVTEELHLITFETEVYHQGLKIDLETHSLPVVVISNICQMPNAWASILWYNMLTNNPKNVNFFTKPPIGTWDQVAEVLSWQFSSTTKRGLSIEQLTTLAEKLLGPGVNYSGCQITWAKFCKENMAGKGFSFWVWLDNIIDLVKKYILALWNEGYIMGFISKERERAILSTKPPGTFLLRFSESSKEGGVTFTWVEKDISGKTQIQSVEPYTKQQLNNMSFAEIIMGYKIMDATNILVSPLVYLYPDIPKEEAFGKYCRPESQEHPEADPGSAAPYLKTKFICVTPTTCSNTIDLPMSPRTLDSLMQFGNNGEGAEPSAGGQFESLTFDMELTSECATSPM
Chain of Signal transducer and activator of transcription 3 (Homo sapiens, UniProt P40763, C542S) (P40763 2-770 C542S limits assumed): as the sequence (P40763 2-770 C328A limits assumed) above, with A327C, C541S counted along it

Broadly, the IC50 is the concentration that gives 50% inhibition. Take `O=C([C@H]1CCN1S(=O)(=O)c1c(F)c(F)c(F)c(F)c1F)N(Cc1ccc(C2CCCCC2)cn1)c1ccc2c(=O)[nH]ncc2c1`: the IC50 in assay [1] is 8.8 µM; in assay [3], over 600 µM; in [5] it was over 600 µM; in [6], 0.38 µM; in assay [7], 4.8 µM; in [9], 1.5 µM. Moreover, the IC50 in assay [10] was over 600 µM; in assay [11], 5.5 µM. Besides, the inhibition entry (with PANC-1 [2]; in [4]; in the assay on PANC-1 [12]) was “Active” each time. In the assay on PANC-1 [8], the inhibition result is “inactive”.

Regarding `CC(C)C[C@H](NC(=O)[C@H](Cc1ccc(OP(=O)(O)O)cc1)NC(=O)CN)C(=O)N1CCC[C@H]1C(=O)N[C@@H](CCC(N)=O)C(=O)N[C@H](C(=O)N[C@H](C(=O)O)C(C)C)[C@@H](C)O` (H-G[pY]LPQTV-OH), the results for the IC50 in assay [3], in assay [5] and in assay [10] were 0.19 µM, 0.29 µM and 0.22 µM, respectively.

Take `CN(CC(=O)N(Cc1ccc(C2CCCCC2)cc1)c1ccc(C(=O)O)c(O)c1)S(=O)(=O)c1c(F)c(F)c(Cl)c(F)c1F`: the figures for the IC50 in assay [3], in assay [5] and in assay [10] were 35.5 µM, 48.4 µM and 41.4 µM, respectively.

With `Cc1ccc(S(=O)(=O)N2CC[C@@H]2C(=O)N(Cc2ccc(C3CCCCC3)cn2)c2ccc(C(=O)O)c(O)c2)cc1`, the figures for the half-maximal inhibitory concentration (IC50) in assay [3], in assay [5] and in assay [10] were 82.5 µM, 86.4 µM and 83.6 µM, respectively.

With `O=C(O)c1ccc(N(Cc2cnc(C3CCCCC3)cn2)C(=O)[C@H]2CCN2S(=O)(=O)c2c(F)c(F)c(Cl)c(F)c2F)cc1O`, the IC50 in assay [3] came to 181 µM; in assay [5], 190 µM; in assay [10] it was 186 µM.
